For test [1], the species on record is Ovis aries. The experiment in a line: Displacement of [3H]-YM09151-2 from dopamine D2 receptor in lamb brain striatum membranes at 25 uM. The note with it: Membrane. It counts as cell membranes. In a few lines: (§1)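 Lamb striatal membranes (0.5 mg prot/mL) in 50 mM Tris-HCl pH 7.4 with 10 mM MgCl2 were incubated 2 h at 22 C. Radioligand was 0.9 nM [3H]-SCH23390 (D1) or 0.7 nM [3H]-YM09151-2 (D2). Screens used 25 μM compound; competition used increasing concentrations. Nonspecific binding was taken with 10 μM SCH23390 (D1) or raclopride (D2). Bound ligand was filtered and counted. KD values came from a two-state dimer receptor model fit.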
A general note: Loss of bound radioactivity is the signal in a displacement assay; it reports binding, not function.

The target of test [2] is T1, Adenosine receptor A1 (Homo sapiens) (UniProt P30542).
T1 sequence (whole entry): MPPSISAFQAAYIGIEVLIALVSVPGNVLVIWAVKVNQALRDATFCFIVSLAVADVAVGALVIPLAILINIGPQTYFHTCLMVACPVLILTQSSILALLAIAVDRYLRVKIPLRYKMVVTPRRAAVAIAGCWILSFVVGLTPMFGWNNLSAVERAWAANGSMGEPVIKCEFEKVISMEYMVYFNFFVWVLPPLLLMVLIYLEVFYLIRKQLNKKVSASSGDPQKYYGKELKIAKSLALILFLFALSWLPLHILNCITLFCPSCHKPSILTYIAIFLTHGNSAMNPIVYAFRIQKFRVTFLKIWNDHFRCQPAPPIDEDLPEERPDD
Description: Displacement of [3H]-R-PIA from adenosine A1 receptor at 25 uM. The gist of the method: (§2)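 Membranes were incubated with 25 μM compound for 2 h at 22 C in 50 mM Tris-HCl pH 7.4 with 10 mM MgCl2 and 0.2 U/mL ADA. Radioligand was 1.0 nM [3H]-R-PIA (A1) or 1.6 nM [3H]ZM241385 (A2A). Nonspecific binding was taken with 10 μM DPCPX (A1) or ZM241385 (A2A). Separation was by GF/C filtration, then scintillation counting.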

The species named for test [3] is Ovis aries. Description: Displacement of [3H]-SCH23390 from dopamine D1 receptor in lamb brain striatum membranes at 25 uM. It counts as cell membranes. The note with it: Membrane. The gist of the method: as §1
Test [4] has as its target Adenosine receptor A2a (Homo sapiens) (UniProt P29274). Description: Displacement of [3H]-ZM241385 from adenosine A2A receptor at 25 uM. In a few lines: as §2
Test [5] in a line: Displacement of [3H]-SCH23390 from dopamine D1 receptor low binding affinity site in lamb brain striatum membranes at 25 uM. It counts as cell membranes, Ovis aries, Membrane. In a few lines: as §1
Test [6] is described as follows: Displacement of [3H]-YM09151-2 from dopamine D2 receptor low binding affinity site in lamb brain striatum membranes at 25 uM. It counts as cell membranes, Ovis aries, Membrane. The gist of the method: as §1
Test [7] in a line: Displacement of [3H]-SCH23390 from dopamine D1 receptor high binding affinity site in lamb brain striatum membranes at 25 uM. It counts as cell membranes, Ovis aries, Membrane. In a few lines: as §1
Test [8] can be described thus: Displacement of [3H]-YM09151-2 from dopamine D2 receptor high binding affinity site in lamb brain striatum membranes at 25 uM. It counts as cell membranes, Ovis aries, Membrane. In a few lines: as §1

Activity calls are given as the source filed them. No cut-off for these calls is given here.

Adenosine receptor A2a (Homo sapiens), sequence (P29274 whole entry): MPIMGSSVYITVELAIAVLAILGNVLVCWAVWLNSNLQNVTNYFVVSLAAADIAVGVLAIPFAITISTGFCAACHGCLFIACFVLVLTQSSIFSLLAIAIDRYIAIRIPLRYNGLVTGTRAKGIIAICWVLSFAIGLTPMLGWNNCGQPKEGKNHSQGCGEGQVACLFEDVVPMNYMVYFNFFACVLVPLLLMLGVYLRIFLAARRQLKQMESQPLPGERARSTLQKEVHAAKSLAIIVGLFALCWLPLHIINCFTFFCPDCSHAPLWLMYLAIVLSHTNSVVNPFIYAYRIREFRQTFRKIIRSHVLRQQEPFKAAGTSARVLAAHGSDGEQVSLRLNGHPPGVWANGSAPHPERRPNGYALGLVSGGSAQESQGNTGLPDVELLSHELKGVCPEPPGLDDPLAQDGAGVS

In the case of `CC(=O)N[C@@H](CCCCNC(=O)CCCC(=O)NCCNC(=O)C1CCCN(C(=O)[C@H](Cc2ccc(F)cc2)NC(=O)[C@H](Cc2ccc([N+](=O)[O-])cc2)NC(=O)[C@@H]2C=C3c4cccc5[nH]cc(c45)C[C@H]3N(C)C2)C1)C(N)=O` (stereo not given in full), in test [1], the result was Active.

On to `CC(=O)N[C@@H](CCCCNC(=O)CCCCCNC(=O)[C@@H]1CCCN1C(=O)[C@H](Cc1ccc([N+](=O)[O-])cc1)NC(=O)[C@@H](NC(=O)[C@@H]1C=C2c3cccc4[nH]cc(c34)C[C@H]2N(C)C1)C(C)C)C(N)=O`, for which the outcome in test [2] and in test [3] was Active.

As for `CC(=O)N[C@@H](CCCCNC(=O)CCCCCNC(=O)C1CCCN(C(=O)[C@H](Cc2ccc(F)cc2)NC(=O)[C@H](Cc2ccc([N+](=O)[O-])cc2)NC(=O)[C@@H]2C=C3c4cccc5[nH]cc(c45)C[C@H]3N(C)C2)C1)C(N)=O` (stereo not given in full), the result in test [2] and in test [4] was Active.

Consider `CC(=O)N[C@@H](CCCCNC(=O)c1ccc(C(=O)c2ccc(C(=O)NCCNC(=O)C3CCCN(C(=O)[C@H](Cc4ccc(F)cc4)NC(=O)[C@H](Cc4ccc([N+](=O)[O-])cc4)NC(=O)[C@@H]4C=C5c6cccc7[nH]cc(c67)C[C@H]5N(C)C4)C3)cc2)cc1)C(N)=O` (stereo not given in full), for which the result in test [1] was Active.

Turning to `CC(=O)N[C@@H](CCC(=O)Nc1ccc(-c2ccc(NC(=O)C3CCCN(C(=O)[C@H](Cc4ccc(F)cc4)NC(=O)[C@H](Cc4ccc([N+](=O)[O-])cc4)NC(=O)[C@@H]4C=C5c6cccc7[nH]cc(c67)C[C@H]5N(C)C4)C3)cc2)cc1)C(N)=O` (stereo not given in full), in test [1], the result was Active.

As to `CC(=O)N[C@@H](CCCCNC(=O)[C@H](N)CCCCNC(=O)[C@@H]1CCCN1C(=O)[C@H](Cc1ccc([N+](=O)[O-])cc1)NC(=O)[C@@H](NC(=O)[C@@H]1C=C2c3cccc4[nH]cc(c34)C[C@H]2N(C)C1)C(C)C)C(N)=O`, the outcome in test [3] was inactive. Moreover, the result in test [1] was Active.

Regarding `CC(=O)N[C@@H](CCCCNC(=O)CCC(=O)NCCNC(=O)[C@@H]1CCCN1C(=O)[C@H](Cc1ccc([N+](=O)[O-])cc1)NC(=O)[C@@H](NC(=O)[C@@H]1C=C2c3cccc4[nH]cc(c34)C[C@H]2N(C)C1)C(C)C)C(N)=O`, in test [1], the outcome was Active.

On to `CC(=O)N[C@@H](CCC(=O)Nc1ccc(Sc2ccc(NC(=O)C3CCCN(C(=O)[C@H](Cc4ccc(F)cc4)NC(=O)[C@H](Cc4ccc([N+](=O)[O-])cc4)NC(=O)[C@@H]4C=C5c6cccc7[nH]cc(c67)C[C@H]5N(C)C4)C3)cc2)cc1)C(N)=O` (stereo not given in full), for which the outcome in test [1] was Active.

For the compound `CC(=O)N[C@@H](CCC(=O)NCCCCCCNC(=O)[C@@H]1CCCN1C(=O)[C@H](Cc1ccc([N+](=O)[O-])cc1)NC(=O)[C@@H](NC(=O)[C@@H]1C=C2c3cccc4[nH]cc(c34)C[C@H]2N(C)C1)C(C)C)C(N)=O`, the outcome in test [3] and in test [1] was Active.

As to `CC(=O)N[C@@H](CCCCNC(=O)[C@@H](CCCCNC(=O)C1CCCN(C(=O)[C@H](Cc2ccc(F)cc2)NC(=O)[C@H](Cc2ccc([N+](=O)[O-])cc2)NC(=O)[C@@H]2C=C3c4cccc5[nH]cc(c45)C[C@H]3N(C)C2)C1)NC(C)=O)C(N)=O` (stereo not given in full), the outcome in test [2], in test [4] and in test [1] was Active.

In the case of `CC(=O)N[C@@H](CCC(=O)NCCNC(=O)[C@@H]1CCCN1C(=O)[C@H](Cc1ccc([N+](=O)[O-])cc1)NC(=O)[C@@H](NC(=O)[C@@H]1C=C2c3cccc4[nH]cc(c34)C[C@H]2N(C)C1)C(C)C)C(N)=O`, the result in test [3] and in test [1] was Active.

As to `CC(=O)N[C@@H](CCCCNC(=O)C1CCCN(C(=O)[C@H](Cc2ccc(F)cc2)NC(=O)[C@H](Cc2ccc([N+](=O)[O-])cc2)NC(=O)[C@@H]2C=C3c4cccc5[nH]cc(c45)C[C@H]3N(C)C2)C1)C(N)=O` (stereo not given in full), the outcome in test [1] was Active.

In the case of `CC(=O)N[C@@H](CCCCNC(=O)[C@@H](CCCCNC(=O)[C@@H]1CCCN1C(=O)[C@H](Cc1ccc([N+](=O)[O-])cc1)NC(=O)[C@@H](NC(=O)[C@@H]1C=C2c3cccc4[nH]cc(c34)C[C@H]2N(C)C1)C(C)C)NC(C)=O)C(N)=O`, the result in test [2], in test [4] and in test [3] was Active.

As for `CC(=O)N[C@@H](CCCCNC(=O)[C@@H](CCCCN)NC(=O)[C@@H]1CCCN1C(=O)[C@H](Cc1ccc([N+](=O)[O-])cc1)NC(=O)[C@@H](NC(=O)[C@@H]1C=C2c3cccc4[nH]cc(c34)C[C@H]2N(C)C1)C(C)C)C(N)=O`, the outcome in test [1] was Active.

Turning to `CC(=O)N[C@@H](CCCCNC(=O)[C@@H]1CCCN1C(=O)[C@H](Cc1ccc([N+](=O)[O-])cc1)NC(=O)[C@@H](NC(=O)[C@@H]1C=C2c3cccc4[nH]cc(c34)C[C@H]2N(C)C1)C(C)C)C(=O)NCCCC[C@H](NC(=O)CCCC[C@H]1SC[C@H]2NC(=O)N[C@H]21)C(N)=O`, the Kd is greater than 50 µM in test [5], 23 µM in test [6], 2.1 µM in test [7] and 2 µM in test [8].

`CC(=O)N[C@@H](CCCCNC(=O)[C@@H]1CCCN1C(=O)[C@H](Cc1ccc([N+](=O)[O-])cc1)NC(=O)[C@@H](NC(=O)[C@@H]1C=C2c3cccc4[nH]cc(c34)C[C@H]2N(C)C1)C(C)C)C(N)=O`: the outcome in test [3] and in test [1] was Active.

In the case of `CC(=O)N[C@@H](CCC(=O)Nc1ccc(-c2ccc(NC(=O)[C@@H]3CCCN3C(=O)[C@H](Cc3ccc([N+](=O)[O-])cc3)NC(=O)[C@@H](NC(=O)[C@@H]3C=C4c5cccc6[nH]cc(c56)C[C@H]4N(C)C3)C(C)C)cc2)cc1)C(N)=O`, the outcome in test [1] was Active.

Regarding `CC(=O)N[C@@H](CCCCNC(=O)c1ccc(-c2ccc(C(=O)NCCNC(=O)C3CCCN(C(=O)[C@H](Cc4ccc(F)cc4)NC(=O)[C@H](Cc4ccc([N+](=O)[O-])cc4)NC(=O)[C@@H]4C=C5c6cccc7[nH]cc(c67)C[C@H]5N(C)C4)C3)cc2)cc1)C(N)=O` (stereo not given in full), in test [1], the outcome was Active.

On to `CC(C)[C@H](NC(=O)[C@@H]1C=C2c3cccc4[nH]cc(c34)C[C@H]2N(C)C1)C(=O)N[C@@H](Cc1ccc([N+](=O)[O-])cc1)C(=O)N1CCC[C@H]1C(=O)NCCCCCC(=O)NCCCC[C@H](NC(=O)CCCC[C@H]1SC[C@H]2NC(=O)N[C@H]21)C(N)=O`, for which the equilibrium dissociation constant (Kd) in test [5] stood at 3.2 µM; in test [6] it was 7 µM; in test [7], 0.107 µM; in test [8], 0.26 µM.

The term Kd denotes a measure of binding affinity in units of concentration. Higher therefore signals lower affinity.

(Values after ChEMBL document CHEMBL1671805, “Biotin ergopeptide probes for dopamine receptors” (J Med Chem, 2011).)
